Data as given in ChEMBL document CHEMBL4689842, “EUbOPEN Chemogenomics Library wave 1” (2021).

Test system: HEK-293T
Experiment: Multiplex assay against HEK293T;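 for Population Tubulin-Different-Phenotype (%): share of the cells with healthy nuclei that show this phenotype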
Assay type: toxicity, cell-based
Settings: human
Method in brief: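 Values for tubulin, mitochondrial-mass and membrane-permeability phenotypes are per cents of cells with healthy nuclei. These cells were identified by CellPathfinder machine-learning gating of live cells that had been stained at seeding with Hoechst33342, BioTracker Green Microtubule Cytoskeleton Dye, MitoTracker Red and Annexin V Alexa Fluor 680 and imaged on a CQ1 microscope at 37°C and 5% CO2 after compound addition. The gating first set Hoechst high-intensity objects apart from normal cells, then split normal cells into healthy, pyknosed or fragmented nuclei, and pyknosed cells into mitotic or apoptotic.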

[1] = 12 h, 1 µM, compound concentration 1 uM, replicate 1
[2] = 12 h, 1 µM, compound concentration 1 uM, replicate 2
[3] = 12 h, 10 µM, compound concentration 10 uM, replicate 1
[4] = 12 h, 10 µM, compound concentration 10 uM, replicate 2
[5] = 24 h, 1 µM, compound concentration 1 uM, replicate 1
[6] = 24 h, 1 µM, compound concentration 1 uM, replicate 2
[7] = 24 h, 10 µM, compound concentration 10 uM, replicate 1
[8] = 24 h, 10 µM, compound concentration 10 uM, replicate 2
[9] = 48 h, 1 µM, compound concentration 1 uM, replicate 1
[10] = 48 h, 1 µM, compound concentration 1 uM, replicate 2
[11] = 48 h, 10 µM, compound concentration 10 uM, replicate 1
[12] = 48 h, 10 µM, compound concentration 10 uM, replicate 2

## CCn1c(-c2nonc2N)nc2cnc(Oc3cccc(NC(=O)c4ccc(OCCN5CCOCC5)cc4)c3)cc21 [GSK-269962A]
[1]
  Population Apoptotic (%): 44%
  Population Fragmented Nuclei (%): 14%
  Population Healthy Nuclei (%): 26%
  Population Hoechst High Intensity Objects (%): 17%
  Population Membrane Permeable-Phenotype (%): 3%
  Population Mitochondria Different-Phenotype (%): 75%
  Population Mitotic Cells (%): 55%
  Population Normal (%): 82%
  Population Pyknosed Nuclei (%): 58%
  Population Tubulin-Different-Phenotype (%): 55%
  Total Cell Count: 262
[2]
  Population Apoptotic (%): 12%
  Population Fragmented Nuclei (%): 8%
  Population Healthy Nuclei (%): 44%
  Population Hoechst High Intensity Objects (%): 6%
  Population Membrane Permeable-Phenotype (%): 5%
  Population Mitochondria Different-Phenotype (%): 21%
  Population Mitotic Cells (%): 87%
  Population Normal (%): 93%
  Population Pyknosed Nuclei (%): 46%
  Population Tubulin-Different-Phenotype (%): 21%
  Total Cell Count: 251
[3]
  Population Apoptotic (%): 61%
  Population Fragmented Nuclei (%): 7%
  Population Healthy Nuclei (%): 20%
  Population Hoechst High Intensity Objects (%): 12%
  Population Membrane Permeable-Phenotype (%): 1%
  Population Mitochondria Different-Phenotype (%): 98%
  Population Mitotic Cells (%): 38%
  Population Normal (%): 87%
  Population Pyknosed Nuclei (%): 72%
  Population Tubulin-Different-Phenotype (%): 100%
  Total Cell Count: 284
[4]
  Population Apoptotic (%): 54%
  Population Fragmented Nuclei (%): 4%
  Population Healthy Nuclei (%): 13%
  Population Hoechst High Intensity Objects (%): 7%
  Population Membrane Permeable-Phenotype (%): 0%
  Population Mitochondria Different-Phenotype (%): 100%
  Population Mitotic Cells (%): 45%
  Population Normal (%): 92%
  Population Pyknosed Nuclei (%): 81%
  Total Cell Count: 186
[5]
  Population Apoptotic (%): 56%
  Population Fragmented Nuclei (%): 18%
  Population Healthy Nuclei (%): 30%
  Population Hoechst High Intensity Objects (%): 16%
  Population Membrane Permeable-Phenotype (%): 1%
  Population Mitochondria Different-Phenotype (%): 75%
  Population Mitotic Cells (%): 43%
  Population Normal (%): 83%
  Population Pyknosed Nuclei (%): 51%
  Population Tubulin-Different-Phenotype (%): 43%
  Total Cell Count: 254
[6]
  Population Apoptotic (%): 11%
  Population Fragmented Nuclei (%): 12%
  Population Healthy Nuclei (%): 61%
  Population Hoechst High Intensity Objects (%): 3%
  Population Membrane Permeable-Phenotype (%): 4%
  Population Mitochondria Different-Phenotype (%): 17%
  Population Mitotic Cells (%): 88%
  Population Normal (%): 96%
  Population Pyknosed Nuclei (%): 26%
  Population Tubulin-Different-Phenotype (%): 31%
  Total Cell Count: 267
[7]
  Population Apoptotic (%): 74%
  Population Fragmented Nuclei (%): 12%
  Population Healthy Nuclei (%): 31%
  Population Hoechst High Intensity Objects (%): 12%
  Population Membrane Permeable-Phenotype (%): 4%
  Population Mitochondria Different-Phenotype (%): 96%
  Population Mitotic Cells (%): 25%
  Population Normal (%): 87%
  Population Pyknosed Nuclei (%): 56%
  Population Tubulin-Different-Phenotype (%): 98%
  Total Cell Count: 276
[8]
  Population Apoptotic (%): 72%
  Population Fragmented Nuclei (%): 6%
  Population Healthy Nuclei (%): 22%
  Population Hoechst High Intensity Objects (%): 6%
  Population Membrane Permeable-Phenotype (%): 5%
  Population Mitochondria Different-Phenotype (%): 87%
  Population Mitotic Cells (%): 28%
  Population Normal (%): 93%
  Population Pyknosed Nuclei (%): 70%
  Population Tubulin-Different-Phenotype (%): 97%
  Total Cell Count: 189
[9]
  Population Apoptotic (%): 56%
  Population Fragmented Nuclei (%): 18%
  Population Healthy Nuclei (%): 23%
  Population Hoechst High Intensity Objects (%): 19%
  Population Membrane Permeable-Phenotype (%): 4%
  Population Mitochondria Different-Phenotype (%): 54%
  Population Mitotic Cells (%): 43%
  Population Normal (%): 80%
  Population Pyknosed Nuclei (%): 58%
  Population Tubulin-Different-Phenotype (%): 45%
  Total Cell Count: 255
[10]
  Population Apoptotic (%): 41%
  Population Fragmented Nuclei (%): 20%
  Population Healthy Nuclei (%): 66%
  Population Hoechst High Intensity Objects (%): 3%
  Population Membrane Permeable-Phenotype (%): 5%
  Population Mitochondria Different-Phenotype (%): 12%
  Population Mitotic Cells (%): 58%
  Population Normal (%): 96%
  Population Pyknosed Nuclei (%): 12%
  Population Tubulin-Different-Phenotype (%): 30%
  Total Cell Count: 329
[11]
  Population Apoptotic (%): 80%
  Population Fragmented Nuclei (%): 18%
  Population Healthy Nuclei (%): 40%
  Population Hoechst High Intensity Objects (%): 11%
  Population Membrane Permeable-Phenotype (%): 1%
  Population Mitochondria Different-Phenotype (%): 97%
  Population Mitotic Cells (%): 19%
  Population Normal (%): 88%
  Population Pyknosed Nuclei (%): 41%
  Population Tubulin-Different-Phenotype (%): 97%
  Total Cell Count: 286
[12]
  Population Apoptotic (%): 82%
  Population Fragmented Nuclei (%): 5%
  Population Healthy Nuclei (%): 56%
  Population Hoechst High Intensity Objects (%): 7%
  Population Mitochondria Different-Phenotype (%): 89%
  Population Mitotic Cells (%): 17%
  Population Normal (%): 92%
  Population Pyknosed Nuclei (%): 38%
  Population Tubulin-Different-Phenotype (%): 99%
  Total Cell Count: 192
